ChEMBL document CHEMBL4052757, “Bistacrines as potential antitrypanosomal agents” (Bioorg Med Chem, 2017)
The source made the active and inactive calls. The rule behind the calls is not given here.

Key:
[1] = tested on: Trypanosoma brucei brucei; experiment: Antitrypanosomal activity against Trypanosoma brucei brucei TC221 after 72 hrs by alamar blue assay; assay type: functional; settings: TC221, 72 h
Summary of the method: (§1)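 T. b. brucei TC221 bloodstream-form proliferation measured by alamarBlue (resazurin reduced to resorufin by living cells); 48 h and 72 h read-outs. IC50 derived per Räz et al. method; each compound tested in duplicate, mean of two values.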

[2] = tested on: Trypanosoma brucei brucei; experiment: Antitrypanosomal activity against Trypanosoma brucei brucei TC221 after 48 hrs by alamar blue assay; assay type: functional; settings: TC221, 48 h; summary of the method: as §1
J774.1 = experiment: Cytotoxicity against mouse J774.1 cells after 24 hrs by alamar blue assay; assay type: cell-based; settings: J774.1, 24 h
[3] = Selectivity index, ratio of IC50 for mouse J774.1 cells to IC50 for Trypanosoma brucei brucei TC221 measured after 48 hrs; assay type: toxicity; settings: J774.1 cells (versus Trypanosoma brucei brucei TC221), read-out: Ratio IC50
Summary of the method: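 Selectivity index computed as IC50 (J774.1 macrophages, alamarBlue) divided by IC50 (T. b. brucei TC221, alamarBlue); duplicate determinations, means used.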

[4] = target: Rhodesain (Trypanosoma brucei rhodesiense) (UniProt Q95PM0); experiment: Inhibition of Trypanosoma brucei rhodesiense rhodesain at 20 uM using Cbz-Phe-Arg-AMC as substrate measured for 5 mins by spectrofluorometric analysis relative to control
Rhodesain (Trypanosoma brucei rhodesiense), sequence (Q95PM0 1-450): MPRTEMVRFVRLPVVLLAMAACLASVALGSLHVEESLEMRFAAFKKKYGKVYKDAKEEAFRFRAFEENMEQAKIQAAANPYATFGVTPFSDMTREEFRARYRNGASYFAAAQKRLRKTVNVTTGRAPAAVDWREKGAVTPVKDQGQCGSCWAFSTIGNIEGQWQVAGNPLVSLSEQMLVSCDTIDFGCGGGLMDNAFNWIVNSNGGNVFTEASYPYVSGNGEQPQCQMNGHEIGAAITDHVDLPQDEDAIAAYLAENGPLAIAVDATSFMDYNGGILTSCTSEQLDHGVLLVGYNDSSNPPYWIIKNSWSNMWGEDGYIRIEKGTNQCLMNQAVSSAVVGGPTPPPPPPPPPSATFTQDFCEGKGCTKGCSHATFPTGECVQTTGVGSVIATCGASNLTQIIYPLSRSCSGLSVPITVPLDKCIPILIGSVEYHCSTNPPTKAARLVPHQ
Summary of the method: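 Rhodesain in 50 mM sodium acetate pH 5.5 with 5 mM DTT, 5 mM EDTA, 200 mM NaCl; inhibitor 20 µM, substrate Cbz-Phe-Arg-AMC; AMC fluorescence (ex 380/em 460 nm) followed 5 min; activity from slopes of fluorescence vs time versus DMSO control; run in duplicate.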

Rhodesain = Rhodesain (Trypanosoma brucei rhodesiense, UniProt Q95PM0); experiment: Inhibition of Trypanosoma brucei rhodesiense rhodesain using Cbz-Phe-Arg-AMC as substrate measured for 10 mins by spectrofluorometric analysis
Rhodesain, sequence (Q95PM0 whole entry): as the sequence (Q95PM0 1-450) above

[5] = target: Rhodesain (Trypanosoma brucei rhodesiense) (UniProt Q95PM0); experiment: Inhibition of Trypanosoma brucei rhodesiense rhodesain using Cbz-Phe-Arg-AMC as substrate by spectrofluorometric analysis
Leishmania infantum = experiment: Antileishmanial activity against Leishmania infantum; assay type: functional
[6] = Inhibition of trypanothione reductase
[7] = Stability of the compound; assay type: physicochemical
[8] = Ratio of IC50 for Trypanosoma brucei rhodesiense rhodesain to IC50 for Trypanosoma brucei brucei TC221
[9] = target: Trypanothione reductase (Trypanosoma cruzi) (UniProt P28593); experiment: Inhibition of Trypanosoma cruzi trypanothione reductase at 5 uM using 100 uM trypanothione disulfide as substrate by spectrophotometric method relative to control
Trypanothione reductase (Trypanosoma cruzi), sequence (P28593 whole entry, looked up): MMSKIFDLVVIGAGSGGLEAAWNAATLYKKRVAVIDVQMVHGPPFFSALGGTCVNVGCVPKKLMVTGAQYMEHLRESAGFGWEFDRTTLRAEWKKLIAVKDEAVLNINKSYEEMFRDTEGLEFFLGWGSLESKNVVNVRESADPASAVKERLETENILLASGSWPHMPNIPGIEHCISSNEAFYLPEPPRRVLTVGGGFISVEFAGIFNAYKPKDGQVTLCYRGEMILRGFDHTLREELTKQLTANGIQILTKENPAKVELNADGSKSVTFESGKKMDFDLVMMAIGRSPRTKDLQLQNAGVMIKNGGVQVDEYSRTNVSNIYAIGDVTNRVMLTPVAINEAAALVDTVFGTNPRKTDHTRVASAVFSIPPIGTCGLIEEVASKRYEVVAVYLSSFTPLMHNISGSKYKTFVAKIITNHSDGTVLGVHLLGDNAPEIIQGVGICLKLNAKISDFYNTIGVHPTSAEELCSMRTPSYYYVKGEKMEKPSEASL
Summary of the method: (§2)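 TcTryR (about 2 nM) in 40 mM HEPES, 1 mM EDTA, pH 7.5, 100 µM NADPH; inhibitor at fixed 2 or 5 µM (screening range 1–5 µM) from DMSO stock; TS2 fixed at 40 or 100 µM; absorbance decrease monitored; percent inhibition versus DMSO control.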

[10] = target: Trypanothione reductase (Trypanosoma cruzi) (UniProt P28593); experiment: Inhibition of Trypanosoma cruzi trypanothione reductase at 5 uM using 40 uM trypanothione disulfide as substrate by spectrophotometric method relative to control; summary of the method: as §2
[11] = target: Trypanothione reductase (Trypanosoma cruzi) (UniProt P28593); experiment: Inhibition of Trypanosoma cruzi trypanothione reductase at 2 uM using 100 uM trypanothione disulfide as substrate by spectrophotometric method relative to control; summary of the method: as §2
[12] = target: Trypanothione reductase (Trypanosoma cruzi) (UniProt P28593); experiment: Inhibition of Trypanosoma cruzi trypanothione reductase at 2 uM using 40 uM trypanothione disulfide as substrate by spectrophotometric method relative to control; summary of the method: as §2
[13] = Aqueous solubility of the compound; assay type: physicochemical; settings: buffer

| SMILES | IC50 [1] [µM] | IC50 [2] [nM] | IC50 (J774.1) [µM] | selectivity ratio at 48 h [3] | Activity (Leishmania infantum) | inhibition [6] | further results |
| --- | --- | --- | --- | --- | --- | --- | --- |
| CCC1CCc2nc3ccccc3c(N)c2C1 (stereo not drawn) | 17.2 | 12300 | 43.6 | 3.5 |  |  |  |
| CC1(C)CCc2c(nc3cc(Cl)ccc3c2NCCCCCCNc2c3c(nc4cc(Cl)ccc24)CC(C)(C)CC3)C1 | 0.72 | 640 | 1.7 | 2.7 | Active | Active | inhibition [4]: 64%; IC50 (Rhodesain): 26.6 µM; inhibition [5]: Dose-dependent effect |
| C1=Cc2c(nc3ccccc3c2NCCCCCCCCNc2c3c(nc4ccccc24)CCC=C3)CC1 | 0.25 | 80 | 1.7 | 21.3 | Active | Active | Stability [7]: Stable |
| CC1CCc2c(nc3ccc([N+](=O)[O-])cc3c2N)C1 (stereo not drawn) | 3.7 | 6100 | 43.3 | 7.1 |  |  |  |
| Nc1c2c(nc3ccccc13)CCCC2 [TACRINE] | 18.4 | 14600 |  | > 6.8 |  |  |  |
| CCC1CCc2nc3cc(Cl)ccc3c(N)c2C1 (stereo not drawn) | 3.5 | 2800 | 24.4 | 8.7 |  |  |  |
| CC1CCc2c(nc3ccc([N+](=O)[O-])cc3c2NCCCCCCNc2c3c(nc4ccc([N+](=O)[O-])cc24)CC(C)CC3)C1 (stereo not drawn) | 0.68 | 620 |  | 38.5 | Active | Active | inhibition [4]: 82%; IC50 (Rhodesain): 5.8 µM; inhibition [5]: Dose-dependent effect; Ratio IC50 [8]: 10 |
| CC1CCc2nc3cc(Cl)ccc3c(N)c2C1 (stereo not drawn) | 13.4 | 6000 | 41.2 | 6.9 |  |  |  |
| C1=Cc2c(nc3ccccc3c2NCCCCCCCCCCNc2c3c(nc4ccccc24)CCC=C3)CC1 | 0.88 | 290 | 9.7 | 33.4 | Active | Active | Stability [7]: Stable |
| CCCC1CCc2nc3cc(Cl)ccc3c(N)c2C1 (stereo not drawn) | 3.4 | 2600 | 8.4 | 3.2 |  |  |  |
| CCCCOC1CCc2nc3cc(Cl)ccc3c(NCCCCCCCCCNc3c4c(nc5cc(Cl)ccc35)CCC(OCCCC)C4)c2C1 (stereo not drawn) | 0.42 | 430 | 8.6 | 20 | Active | Active | inhibition [4]: 26% |
| c1ccc2c(NCCCCCCNc3c4c(nc5ccccc35)CCCC4)c3c(nc2c1)CCCC3 | 0.33 | 260 | 3 |  | Active |  | inhibition [4]: 25%; inhibition [9]: 45.2 to 47.9%; inhibition [10]: 56.6 to 57.5%; inhibition [11]: 15.1%; inhibition [12]: 27.5 to 29.2% |
| Clc1ccc2c(NCCCCCCNc3c4c(nc5cc(Cl)ccc35)CCCC4)c3c(nc2c1)CCCC3 | 0.71 | 640 | 2.8 | 4.4 | Active | Active | inhibition [4]: 61%; IC50 (Rhodesain): 7.4 µM; inhibition [5]: Dose-dependent effect; Ratio IC50 [8]: 10 |
| Nc1c2c(nc3ccc(Cl)cc13)CCCC2 | 16.5 | 12000 |  | 3.6 |  |  |  |
| CC1CCc2nc3ccccc3c(N)c2C1 (stereo not drawn) | 18.1 | 15800 | 44.9 | 2.8 |  |  |  |
| C1=Cc2c(nc3ccccc3c2NCCCCCCNc2c3c(nc4ccccc24)CCC=C3)CC1 | 0.7 | 510 | 1.8 | 3.5 | Active | Active | Stability [7]: Stable |
| N=C(N)c1ccc(OCCCCCOc2ccc(C(=N)N)cc2)cc1 [PENTAMIDINE] |  | 5.3 | 38.6 | 7280 |  |  |  |
| O=C1CCCc2nc3ccccc3c(NCCCCCCCCCCNc3c4c(nc5ccccc35)CCCC4=O)c21 |  |  |  |  |  |  | solubility [13]: Insoluble |
| CCC1CCc2nc3ccc(Cl)cc3c(N)c2C1 (stereo not drawn) | 3.7 | 2700 | 8.3 | 3.1 |  |  |  |

| SMILES | IC50 [1] [µM] | IC50 [2] [nM] | IC50 (J774.1) [µM] | selectivity ratio at 48 h [3] | Activity (Leishmania infantum) | inhibition [6] | further results |
| --- | --- | --- | --- | --- | --- | --- | --- |
| Nc1c2c(nc3cc(Cl)ccc13)CCCC2 | 17.1 | 12600 | 41 | 3.3 |  |  |  |
| c1ccc2c(NCCCCCNc3c4c(nc5ccccc35)CCCC4)c3c(nc2c1)CCCC3 | 6.4 | 5200 |  |  | Active |  | inhibition [4]: 9% |
| CCOC1CCc2nc3cc(Cl)ccc3c(NCCCCCCCCCNc3c4c(nc5cc(Cl)ccc35)CCC(OCC)C4)c2C1 (stereo not drawn) | 0.71 | 630 | 1.7 | 2.8 | Active | Active | inhibition [4]: 89%; IC50 (Rhodesain): 13.3 µM; inhibition [5]: Dose-dependent effect |
| c1ccc2c(NCCCCCCCCCCNc3c4c(nc5ccccc35)CCCC4)c3c(nc2c1)CCCC3 | 0.15 | 120 |  | 15 | Active | Active |  |
| Nc1c2c(nc3ccccc13)CCCC2=O | 18 | 14600 | > 100 | > 6.8 |  |  |  |
| O=C1CCCc2nc3ccccc3c(NCCCCCCCCNc3c4c(nc5ccccc35)CCCC4=O)c21 |  |  |  |  |  |  | solubility [13]: Insoluble |
| CC1CCc2nc3ccc(Cl)cc3c(N)c2C1 (stereo not drawn) | 10.3 | 3900 | 43.8 | 11.2 |  |  |  |
| CCCC1CCc2nc3ccccc3c(N)c2C1 (stereo not drawn) | 3.5 | 2600 |  | 16.5 |  |  |  |
| O=C1CCCc2nc3ccccc3c(NCCCCCCCNc3c4c(nc5ccccc35)CCCC4=O)c21 |  |  |  |  |  |  | solubility [13]: Insoluble |
| Nc1c2c(nc3ccc([N+](=O)[O-])cc13)CCCC2 | 15.1 | 8600 |  | 5.2 |  |  |  |
| CC1CCc2c(nc3ccccc3c2N)C1 (stereo not drawn) | 17.6 | 14500 | 45 | 3.1 |  |  |  |
| CCCC1CCc2nc3ccc(Cl)cc3c(N)c2C1 (stereo not drawn) | 3.4 | 2700 |  | 3.1 |  |  |  |
| COc1ccc2nc3c(c(NCCCCCCCCCNc4c5c(nc6ccc(OC)cc46)CCCC5)c2c1)CCCC3 | 0.14 | 120 |  | 10.6 | Active | Active | inhibition [4]: 82%; IC50 (Rhodesain): 18.1 µM; inhibition [5]: Dose-dependent effect |
| C1=Cc2c(nc3ccccc3c2NCCCCCCCCCNc2c3c(nc4ccccc24)CCC=C3)CC1 | 0.25 | 90 | 1.6 | 16.7 | Active | Active | Stability [7]: Stable |
| O=C1CCCc2nc3ccccc3c(NCCCCCCCCCNc3c4c(nc5ccccc35)CCCC4=O)c21 |  |  |  |  |  |  | solubility [13]: Insoluble |
| CC1CCc2nc3ccc([N+](=O)[O-])cc3c(N)c2C1 (stereo not drawn) | 4.8 | 3200 | 46.4 | 14.5 |  |  |  |
| CC1CCc2nc3ccccc3c(NCCCCCCCCCNc3c4c(nc5ccccc35)CCC(C)C4)c2C1 (stereo not drawn) | 0.21 | 160 | 1.8 | 11.3 | Active | Active | inhibition [4]: 68%; IC50 (Rhodesain): 26.6 µM; inhibition [5]: Dose-dependent effect |
| O=C1CCCc2nc3ccccc3c(NCCCCCCNc3c4c(nc5ccccc35)CCCC4=O)c21 |  |  |  |  |  |  | solubility [13]: Insoluble |
